Tested on: MS2 coat protein
Assay: apparent Kd, MS2 coat protein; higher = weaker binding; RNA-MaP array; FMN 200 µM where present
Method in brief: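 Stalled E. coli RNA polymerase produced the designs on Illumina sequencing-chip clusters. SNAP-549-labelled MS2 coat protein was added from 0.7 or 1.5 nM, doubling to 3 µM, without and then with constant ligand, in 100 mM Tris-HCl pH 7.5, 80 mM KCl, 4 mM MgCl2, BSA, DTT, yeast tRNA and Tween-20. The apparent Kd is the median of filtered per-cluster fits of green signal normalised to red-channel RNA signal and control-cluster median Fmax.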

[1] = designed as: OFF switch for flavin mononucleotide, no ligand
[2] = ligand present: flavin mononucleotide, designed as: OFF switch for flavin mononucleotide
[3] = designed as: ON switch for flavin mononucleotide, no ligand
[4] = ligand present: flavin mononucleotide, designed as: ON switch for flavin mononucleotide

Sequence: UGCCUUAGAGGAUAUACAUUGAAUUUGAUUCAUGUAAAACUACAUGAGGAUCACCCAUGUAGAAGGCUAGGGCU
- apparent Kd [1]: 19.1 nM
- apparent Kd [2]: 37.1 nM

Sequence: CUAAAUCAUGUAGGAUAUGCGUGGCGAAGCUAUGCAGAAGGACAUGAGGAUCACCCAUGUCAAAAUUUCUGCGUACAGACGGAA
- apparent Kd [1]: 15.5 nM
- apparent Kd [2]: 30.7 nM

Sequence: GCACUGCAGCGGCGCACGAGACAUGAGGAUCACCCAUGUGACAGAAGGGACUUGUUAAAGGUAGGUCAGGAUAUGUCUUAAAAG
- apparent Kd [3]: 219 nM
- apparent Kd [4]: 65.8 nM

Sequence: GGUCCACAUGAGGAUCACCCAUGUUAGGAUAUCUCCCGCCUCCUCACUGGAGACGGACAGAGAAGGAACAUCAA
- apparent Kd [1]: 23.6 nM
- apparent Kd [2]: 74.7 nM

Sequence: GUGGUACAUGAGGAUCACCCAUGUUAGGAUAUCGCGUGAGGUUUUACUUCCGCACACGCGAGAAGGGACGUCUU
- apparent Kd [1]: 54.9 nM
- apparent Kd [2]: 41.6 nM

Sequence: CUUUUGUGAGGAUAUGUGGCUUCGAUCGUGAGAUCGAGGCUACAGAAGGCACAUGAGGAUCACCCAUGUUCCUC
- apparent Kd [1]: 60.4 nM
- apparent Kd [2]: 777 nM

Sequence: UGGAUGGUAUGAGGAUAUGCGCGCGACACGCGCGCAGAAGGCAUGUCAAUAGACAUGAGGAUCACCCAUGUAUUAUCCAUCCAA
- apparent Kd [3]: 201 nM
- apparent Kd [4]: 14.8 nM

Sequence: CAUCUACAGGGAGGAUAUACAUGAGGAUCACCCAUGUCAUCAUACGAUCUUUCUUUUGUAUGAGUGUAGAAGGCCCAACUACCA
- apparent Kd [1]: 15.2 nM
- apparent Kd [2]: 15.2 nM

Sequence: UGAGUAGCGAAACAAUGCACAUGAGGAUCACCCAUGUCUACACAGGAUAUGCGACGCUCCAGUUAGCAGAAGGGUGAACUCAAA
- apparent Kd [3]: 40.2 nM
- apparent Kd [4]: 82.3 nM

Sequence: GUAGCCGACCAGAAGGGUGACAUGAGGAUCACCCAUGUAGAUGUGUUCCCGCUUGGGAGCCGUCCACAGGAUAUGGUUGGUUAU
- apparent Kd [3]: 54.1 nM
- apparent Kd [4]: 38.3 nM

Sequence: GCUGAUGCAGGAUAUAUAUGAAGCGUUCGAAUAGAAUGCGAACAUGAGGAUCACCCAUGUAGAAGGGCAUUGGC
- apparent Kd [1]: 14.6 nM
- apparent Kd [2]: 20.1 nM

Sequence: CUGAGGUAAGGAUAUAGGAGAGAAGAUAAGGUAUGAGAGUUCUAGAAGGUACAUGAGGAUCACCCAUGUUAGGG
- apparent Kd [1]: 477 nM
- apparent Kd [2]: 235 nM

Sequence: GGUCUACAUGAGGAUCACCCAUGUAAGGAUAUCGUCACUGGAGCUUCGGCUCCAGUGACGAGAAGGUACGUAAU
- apparent Kd [1]: 31.7 nM
- apparent Kd [2]: 33.7 nM

Sequence: GCCCGGGCUAACAUGAGGAUCACCCAUGUGUUAUACUUAAUAUAGGAUAUGUUUAUACUUUUUGGGCAGAAGGAUGGCCCGGGC
- apparent Kd [3]: 68.2 nM
- apparent Kd [4]: 61.7 nM

Sequence: CCUCAGGCGGAGGAUAUCUAACAACAAUAACAAAGAGAAGGCCGCACAUGAGGAUCACCCAUGUGUAUGGGCCG
- apparent Kd [1]: 12.4 nM
- apparent Kd [2]: 22.8 nM

Sequence: GCUGACGAUGUAGGAUAUCAGUAUAAUAAAUACUGAGAAGGACAUGAGGAUCACCCAUGUCUCCAACGUCAGCAGAGGAAACUC
- apparent Kd [1]: 15.9 nM
- apparent Kd [2]: 16.8 nM

Sequence: AUCUUGAGAGGAUAUACAUGAGGAUCACCCAUGUUGCUAACACCAUGAGCUCAUUUACGUAGAAGGCUCAUCCG
- apparent Kd [1]: 17.7 nM
- apparent Kd [2]: 17.2 nM

Sequence: CGCUGUCUCGCAGGAUAUGCAUUGGAUUACAAUGCAGAAGGGCGAUUACAUGAGGAUCACCCAUGUGUUGACAGUGAAGAAGAG
- apparent Kd [3]: 114 nM
- apparent Kd [4]: 21.6 nM

Sequence: UUUUUUGUUGUGAGGAUAUCGUAUUUUUUUUGUUACGAGAAGGCACAUGAGGAUCACCCAUGUUUUUUGAUGUU
- apparent Kd [1]: 24.8 nM
- apparent Kd [2]: 56.7 nM

Sequence: CUUCGACAUGAGGAUCACCCAUGUCAGGAUAUUGUUUAUCUGGUUUUUUACAGAUAUGCAAGAAGGGAUGUGUU
- apparent Kd [1]: 28.5 nM
- apparent Kd [2]: 23.1 nM

Sequence: GGGCCCGGAGGAUAUACAUGAGGAUCACCCAUGUAGGGUUUGGGUAUUCCCGGGCCCUGUAGAAGGCCGGGCCC
- apparent Kd [1]: 17.1 nM
- apparent Kd [2]: 22.5 nM

Sequence: AUGCUUCACACAGGAUAUACAUGAGGAUCACCCAUGUGUCCUAGGUAGCUGACACGAGCUACCCGGUAGAAGGGUGUGAAGCAU
- apparent Kd [1]: 17 nM
- apparent Kd [2]: 58.4 nM

Sequence: GGGAGACAUGAGGAUCACCCAUGUGAAAACGUGUGAGGAUAUCAAUGGAAACCAUACUGUUGAGAAGGCACUUGUC
- apparent Kd [3]: 118 nM
- apparent Kd [4]: 41.2 nM

Sequence: UGUCGGAGCAGAGGAUAUUACAUGAGGAUCACCCAUGUAUGAACCAAUAGCUAGAAACAGCAAUGUAAGAAGGCUGCUCCGACA
- apparent Kd [1]: 8.97 nM
- apparent Kd [2]: 113 nM

Sequence: AGAAUAAACCAGAAGGCGUAGAUACAUGAGGAUCACCCAUGUAUACUUGCGAGGAUAUGGAUGAUUCAAGUGCGUUUCGUAGCA
- apparent Kd [3]: 6.06 nM
- apparent Kd [4]: 4.23 nM

Sequence: CCUUUGAAGAUCCUAGUUUUCGACAUGAGGAUCACCCAUGUGCAGGAUAUCGUGCCAGUGAUGUGCGAGAAGGGCAGUCUCUGC
- apparent Kd [1]: 110 nM
- apparent Kd [2]: 112 nM

Sequence: ACAUACAUGACAUGACAUGAGGAUCACCCAUGUCCAUGUUACAAGGAUAUGUACAUGAAACAUGUACAGAAGGUGUAUUGGACU
- apparent Kd [1]: 13.1 nM
- apparent Kd [2]: 18 nM

Sequence: CAAUUGGCACAGAAGGGUGACAUGAGGAUCACCCAUGUAGCGUGGCACUCAGGAGGAACCACGCCACAGGAUAUGUGCGGGCAC
- apparent Kd [3]: 65 nM
- apparent Kd [4]: 76.6 nM

Sequence: AAAACUGGAGGAUAUACAUGAGGAUCACCCAUGUGUGGAUGAGCUGUGUCGGCGUCACGUAGAAGGCCACAAAA
- apparent Kd [1]: 40.5 nM
- apparent Kd [2]: 47.5 nM

Sequence: GGGUUACAUGAGGAUCACCCAUGUGAGGAUAUGAUACUAUGUACUUCGGUACAUAGUAUCAGAAGGCACAUAAA
- apparent Kd [1]: 124 nM
- apparent Kd [2]: 122 nM

Sequence: GUCAUGUCAGGAUAUGCUUAUGAUGGGUGCUCAGACAUGAUGCAGAAGGGACAUGAGGAUCACCCAUGUACUGU
- apparent Kd [1]: 62.5 nM
- apparent Kd [2]: 62.5 nM

Sequence: GGUAGAAACAUUAACAUGAGGAUCACCCAUGUCAAAAGAAAUGAGGAUAUCGUCUACAAUGUAGAUGAGAAGGCAUGGUCUGCC
- apparent Kd [3]: 8.45 nM
- apparent Kd [4]: 6.84 nM

Sequence: GUCAGCUCGUGAGGAUAUACAACACUGCUUCGGCAGUGUAUUAAGAUCACAUGAGGAUCACCCAUGUAGAAGGCACGAGCUGGU
- apparent Kd [1]: 14.7 nM
- apparent Kd [2]: 260 nM

Sequence: GGUUGUUAUGACAGCGAGUGUUAGAGAAGGUACAUGAGGAUCACCCAUGUACGUGAUCUUGCGAGUAAGGAUAUCUGUUAUUCA
- apparent Kd [1]: 5.65 nM
- apparent Kd [2]: 5.83 nM

Sequence: GUCGGAAACGACAAUGAUAGGACUGAGGAUAUACGUAUAAAUAUCCUCACAUGAGGAUCACCCAUGUAGAAGGCAGUCCUAUCU
- apparent Kd [1]: 13.2 nM
- apparent Kd [2]: 167 nM

Sequence: UACAUGAGGAUCACCCAUGUUUUGUCGUGUAUGGUAUUUAUCUAGGAUAUCAAUUUAAUUAUUUAUGAGAAGGAGAAUAUUAAU
- apparent Kd [1]: 39.6 nM
- apparent Kd [2]: 33.1 nM

Sequence: UGUAAAUUAUUAAGUAAUUAGGCGAAGGAUAUAUAACAUGAGGAUCACCCAUGUACUAAAUUGAAGUAGAAGGUUGAGCAUUUC
- apparent Kd [3]: 16.5 nM
- apparent Kd [4]: 14.6 nM

Sequence: GUACUGAAGCUUUGCUUUAGUCGUACAUGAGGAUCACCCAUGUAGGAUAUGGUAGGCAUUGCUUACUAGAAGGAUAGAGUGAUC
- apparent Kd [1]: 85 nM
- apparent Kd [2]: 54.9 nM

Sequence: GUAGAGUAAGGAUAUACUGAAUAGGAUAGAAUGGUUAGAAAGUAGAAGGUACAUGAGGAUCACCCAUGUAAUGU
- apparent Kd [1]: 20.3 nM
- apparent Kd [2]: 19.7 nM

Sequence: UAGCUUGACGCAGGAUAUCCAAGGCUGAAAUGAGGAGAAGGGCGCCAAACAUGAGGAUCACCCAUGUAUUAUGCAGGGUCCUCA
- apparent Kd [1]: 362 nM
- apparent Kd [2]: 180 nM

Sequence: CCUCCACAUGAGGAUCACCCAUGUCAGGAUAUCGUGUGUGCGUUUUCGGUCUUUCGUGCGAGAAGGGACGUCUG
- apparent Kd [1]: 68.7 nM
- apparent Kd [2]: 62.9 nM

Sequence: GUGGUCAGACAUGAGGAUCACCCAUGUGGAAUAAAUAACAACUAGGAUAUGUAAUAUAGGAUAUAACAGAAGGAGUGAUUGGUG
- apparent Kd [3]: 168 nM
- apparent Kd [4]: 138 nM

Sequence: CGGUAUCGACAGAAGGACGUAGCACAUGAGGAUCACCCAUGUCCGUAAUGUAGGAUAUGUACGGCCGAUCUCACGCAACACUAA
- apparent Kd [3]: 37.1 nM
- apparent Kd [4]: 13 nM

Sequence: GGAGACCUCACAGGAUAUGCUGGACUUUGUCCAGCAGAAGGGUGAACAUGAGGAUCACCCAUGUUGGUCUCCAAAAUAUUUAAU
- apparent Kd [3]: 882 nM
- apparent Kd [4]: 108 nM

Sequence: CUAUGCGGAAUAGGAUAUUCGAUCAUGAGGAUAGAAGAAGGGUUACAUGAGGAUCACCCAUGUAUGCACAUGAGGAUCCCUUAG
- apparent Kd [1]: 221 nM
- apparent Kd [2]: 243 nM

Sequence: GUGCAGAUGUAAGGAUAUCGACUGGAUAACAGUCGAGAAGGUACAUGAGGAUCACCCAUGUAAAUGAAAGAUAAUAAACUGCAC
- apparent Kd [1]: 14.4 nM
- apparent Kd [2]: 24.9 nM

Sequence: GGUUGGCGAGGAUAUACAUGAGGAUCACCCAUGUGGUCCUGUGGCUGGUCUUGCCUUUGUAGAAGGCGCGGGUC
- apparent Kd [1]: 105 nM
- apparent Kd [2]: 111 nM

Sequence: UCGAUGCUAGGAUAUACGUAUAAAACCACCGUAGAGUCCUCACAUGAGGAUCACCCAUGUAGAAGGAGCAUCUA
- apparent Kd [1]: 17.3 nM
- apparent Kd [2]: 23.4 nM
